Some results are limits rather than exact numbers.

The values that follow come from ChEMBL document CHEMBL1129932, “Novel naphthalene derivatives as inhibitors of human immunoglobulin E antibody production” (J Med Chem, 1997).

A short description of test [1]: Inhibitory activity against IgE antibody production in PMBC cells. The test is classed as functional, cell-based. Conditions: Homo sapiens. The method in brief:
(§1)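 Human PBMC from healthy donors (final 2×10^6 cells/mL) were cultured in triplicate in RPMI 1640 with 10% FCS, 2 mM glutamine and penicillin/streptomycin. On day 0 they received IL-4 0.1 μg/mL, IL-10 0.2 μg/mL and α-CD40 2 μg/mL, with or without compound. After 14 days, IgE in the medium was measured by ELISA. Suppression (%) = (without − with compound)/without × 100, and IC50 was given for active compounds.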

Test [2] in a line: Inhibitory activity against IgG antibody production in PBMC. In kind it is functional. The following applies: Homo sapiens. The method, boiled down: (§2)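 Human PBMC from healthy donors (final 2×10^6 cells/mL, triplicate) were cultured in RPMI 1640 with 10% FCS, glutamine and antibiotics. IL-4 (0.1 μg/mL), IL-10 (0.2 μg/mL) and α-CD40 (2 μg/mL) were added on day 0, with or without compound. After 14 days, IgG in the medium was measured by ELISA. Suppression (%) = (level without − level with compound)/level without × 100.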

Test [3] in a line: In vitro inhibition of IgE antibody production in human PBMC cultured with alpha-CD40, IL-4 and IL-10 at 3 uM concentration. In kind it is functional. The method in brief: as §1
A short description of test [4]: Tested for human PBMC cell viability, cultured with alpha-CD40, IL-4 and IL-10 at 3 uM (a negative number means enhancement of cell viability). The test is classed as functional. The method in brief: (§3)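 Viability was read in the same 14-day PBMC cultures (2×10^6 cells/mL, triplicate) with IL-4 0.1 μg/mL, IL-10 0.2 μg/mL and α-CD40 2 μg/mL. After the medium was removed, alamar blue was added for 2 h and fluorescence was read (excitation 530 nm, emission 590 nm). Suppression (%) = (without − with compound)/without × 100.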

The nature of test [5]: In vitro inhibition of IgG antibody production in human PBMC cultured with alpha-CD40, IL-4 and IL-10 at 3 uM concentration […]. In kind it is functional.
Test [6] can be described thus: In vitro inhibition of IgE antibody production in human PBMC cultured with alpha-CD40, IL-4 and IL-10 at 3 uM concentration (negative means enhancement of antibody biosynthesis). In kind it is functional. The method, boiled down:
as §1

Test [7] is described as follows: Compound was tested for inhibition of IgE production on human PBMC culture after treating with IL-4, alpha-CD40, IL-10. In kind it is functional. The method, boiled down:
as §1

The species named for a further test is Homo sapiens. The experiment in a line: Compound was tested for inhibition of PGE-2 production by human lung fibroblast WI-38 stimulated with interleukin-1-alpha (IL-1alpha) and [Ca2+] ionophore A-23187. In kind it is functional. The method, boiled down:
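WI-38 human lung fibroblasts (2×10^5 cells/mL) were grown to confluence over 4 days, then serum-starved overnight in medium with 0.5% BSA. Medium was replaced with 0.5% BSA medium containing IL-1α 10 ng/mL, with or without compound, and incubated overnight at 37 °C. Released PGE2 was measured by ELISA kit.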

Test [8] deals with RBL-1. The test is described as follows: Compound was tested for inhibition of LTB4 production by rat basophilic leukemia cells(RBL-1) stimulated with A-23187. The test is classed as functional, cell-based. The method, boiled down:
(§4)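 RBL-1 cells were maintained in DMEM with 10% FCS. Cells were preincubated with or without compound for 10 min at 37 °C, then stimulated with A23187 at a final 2 μM for 5 min. The reaction was stopped, and LTB4 in the centrifuged supernatant was measured by ELISA kit.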

Test [9] in a line: In vitro inhibition of IgE antibody production in human PBMC cultured with alpha-CD40, IL-4 and IL-10 at 3 uM concentration […]. In kind it is functional.
Test [10] can be described thus: In vitro inhibition of IgG antibody production in human PBMC cultured with alpha-CD40, IL-4 and IL-10 at 3 uM concentration. In kind it is functional. The method in brief:
as §2

The test system of test [11] is RBL-1. The test is described as follows: Compound was tested for inhibition of LTB4 production by rat basophilic leukemia cells (RBL-1) stimulated with A-23187. In kind it is functional, cell-based. The method, boiled down: as §4
Test [12] can be described thus: Compound was tested for inhibition of IgE production on human PBMC culture after treating with IL-4, HC. The test is classed as functional. The method, boiled down:
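PBMC at a final 2×10^6 cells/mL were cultured in triplicate in RPMI 1640 with 10% FCS, 2 mM glutamine and penicillin/streptomycin. IL-4 (0.1 μg/mL) and HC (1 μM) were added on day 0, with or without compound. After 14 days, IgE in the medium was measured by ELISA. Suppression (%) = (level without compound − level with compound)/level without compound × 100.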

Test [13] is described as follows: Tested for human PBMC cell viability, cultured with alpha-CD40, IL-4 and IL-10 at 3 uM. In kind it is functional. The method, boiled down:
as §3

Test [14] is described as follows: Inhibitory activity against IgE antibody production in PBMC. Conditions: Homo sapiens. The test is classed as functional. The method, boiled down:
as §1

The subject of a further test is B-cell line. The experiment in a line: Compound was tested for inhibition of IgE production on mouse B cells after treating with IL-4, LPS. In kind it is functional, cell-based. The method, boiled down:
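B cells came from DBA/2 splenocytes depleted with anti-mouse T cell serum plus rabbit complement, then fractionated by gradient centrifugation. They were cultured in RPMI 1640 with 10% FCS and LPS at a final 2 μg/mL. After 1 day, mouse IL-4 was added at a final 50 ng/mL. Culture continued for 6 days, and IgE in the media was measured by ELISA.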

For the molecule `O=C(Nc1ccccc1C(=O)O)c1ccc(Oc2ccccc2)cc1`, the IC50 in test [1] is 3280 nM; in test [2], more than 10000 nM. The Suppression in [3] was 46%; in test [5], -1.8%. Further, the Cell viability in test [4] is given as -1.4.
As to `CC(C)(C(=O)Nc1ccccc1C(=O)O)c1ccc(Oc2ccc3ccccc3c2)cc1`, the Suppression in test [6] is given as -30.4%; in test [5] it was -5.4%. For the same molecule, in test [4], the Cell viability was -11.3.
Consider `O=C(Nc1ccccc1C(=O)O)c1ccc(Oc2ccc3ccccc3c2)cc1`, for which the IC50 was 1300 nM in test [7], 38000 nM in test [2], 10000 nM in the test listed under Homo sapiens and 400 nM in the test with RBL-1 [8]. Further, the values for the Suppression in test [3] and in test [5] were 64.8% and -16.9%, respectively. Further, the Cell viability in test [4] is given as -7.4.
Take `O=C(Nc1ccccc1-c1nn[nH]n1)c1ccc(Oc2ccc3ccccc3c2)cc1`: the Suppression is -74.5% in test [9] and -18.7% in [5]. Also, in test [4], the Cell viability is recorded as -13.6.
For `O=C(Cc1ccc(Oc2ccc3ccccc3c2)cc1)Nc1ccccc1C(=O)O`, the Suppression worked out at 31.2% in test [10] and 86.6% in test [3]. In addition, the IC50 in the test with RBL-1 [11] came out at 700 nM; in test [7] it was 600 nM; in test [12], 1900 nM; in [2], 4300 nM; in the test filed under Homo sapiens it was 10000 nM. In test [13], the Cell viability stood at 11.4.
Take `O=C(Nc1ccccc1C(=O)O)c1ccc(COc2ccc3ccccc3c2)cc1`: the Suppression is -6.1% in test [6] and -16.1% in test [5]. In addition, the figures for the IC50 (in test [7]; in the test listed under Homo sapiens) were more than 3000 nM and less than 1000 nM, respectively.
On to `O=C(Nc1ccccc1C(=O)O)c1cccc(Oc2ccc3ccccc3c2)c1`, for which the Suppression in test [9] is listed as -26.2%; in test [5] it was -16%. Also, the Cell viability in [4] was -23.6.
As for `O=C(O)c1cccc(NC(=O)c2ccc(Oc3ccc4ccccc4c3)cc2)c1`, the Suppression in [10] is given as 2.5%; in [9], -29.6%. Besides, the Cell viability in [4] is reported as -14.5.
Regarding `O=C(CCc1ccc(Oc2ccc3ccccc3c2)cc1)Nc1ccccc1C(=O)O`, the Suppression in [3] is reported as 8.5%; in [5], -41.2%. For the same molecule, the Cell viability in test [4] was -2.9.
Turning to `Nc1ccccc1NC(=O)c1ccc(Oc2ccc3ccccc3c2)cc1`, the Suppression worked out at 3.3% in [10] and 31.6% in test [3]. In addition, the Cell viability in [13] is recorded as -9.3.
In the case of `NC(=O)c1ccccc1NC(=O)c1ccc(Oc2ccc3ccccc3c2)cc1`, the Suppression in test [10] amounted to 10.8%; in test [3], 8.6%. Also, the Cell viability in test [13] was determined as 7.3.
In the case of `O=C(O)c1ccccc1C(=O)Nc1ccc(Oc2ccc3ccccc3c2)cc1`, the Suppression was -11.8% in [9] and -23.1% in [5]. In test [13], the Cell viability was 1.5.
Regarding `O=C(Nc1ccccc1C(=O)O)c1ccc(Cc2ccc3ccccc3c2)cc1`, the Suppression in test [3] is recorded as 9.5%; in [5] it was -21.1%. For the same molecule, the Cell viability in test [4] is reported as -1.1.
Consider `O=C(O)c1ccc(Oc2ccc3ccccc3c2)cc1`, for which the Suppression was -4.6% in test [9] and -4.8% in [5].
With `O=C(Nc1ccccc1C(=O)O)c1ccc(Sc2ccc3ccccc3c2)cc1`, the Suppression in test [3] is given as 25.8%; in test [5], -2.8%.
As for `O=C(Nc1ccccc1C(=O)O)c1ccc(C(=O)c2ccc3ccccc3c2)cc1`, the Suppression is 5.4% in test [10] and 10.3% in [3].
Regarding `O=C(CCCC1CC1/C=C/c1ccc2ccccc2c1)Nc1ccccc1C(=O)O` (centres undefined), the IC50 is more than 10000 nM in test [2] and 1880 nM in [14]. The Suppression in test [3] is 63%; in [5] it was -0.5%. The Cell viability in [4] is -2.6%.
For the molecule `CN(C(=O)c1ccc(Oc2ccc3ccccc3c2)cc1)c1ccccc1C(=O)O`, the Suppression is 10.1% in test [10] and -27.7% in test [9]. Further, in test [4], the Cell viability is -5.1.
For `O=C(Nc1ccccc1C(=O)O)c1ccc(Oc2ccc3ccccc3c2)c([N+](=O)[O-])c1`, the results for the Suppression in [10] and in test [3] were 36.9% and 93%, respectively. For the same molecule, the Cell viability in test [13] is recorded as 19.1.
Turning to `CC(C(=O)Nc1ccccc1C(=O)O)c1ccc(Oc2ccc3ccccc3c2)cc1` (centres undefined), the figures for the Suppression in test [3] and in test [5] were 8.7% and -15.9%, respectively. In addition, the Cell viability in test [4] is recorded as -2.1.
Consider `O=C(Nc1ccccc1C(=O)O)c1ccc(Oc2ccc3cc(O)ccc3c2)cc1`, for which the IC50 is more than 10000 nM in [2] and 1200 nM in test [14]. Further, the values for the Suppression in [3] and in [5] were 76.6% and -8.7%, respectively. In test [13], the Cell viability came to 5.2.
Regarding `O=C(Nc1ccccc1C(=O)O)c1ccc(Oc2cccc3ccccc23)cc1`, the figures for the Suppression in test [10] and in test [3] were 64.7% and 96.9%, respectively. The IC50 came to 2320 nM in [2] and 1570 nM in test [14]. In addition, the Cell viability in [4] was -6.5.
On to `O=C(O)c1ccccc1NCc1ccc(Oc2ccc3ccccc3c2)cc1`, for which the figures for the Suppression in [3] and in test [5] were 21.9% and -4.5%, respectively. In addition, in [4], the Cell viability is -1.7.
As to `O=C(Cc1ccc(Oc2ccc3cc(OCc4ccccc4)ccc3c2)cc1)Nc1ccccc1C(=O)O`, the figures for the Suppression in [10] and in test [3] were 91.7% and 95.1%, respectively. The IC50 is 1200 nM with RBL-1 [11], 8.3 nM in test [7], 12 nM in the test on B-cell line and 42 nM in test [2]. Also, the Cell viability in test [13] is listed as 58.2.
`O=C(O)c1ccc(NC(=O)c2ccc(Oc3ccc4ccccc4c3)cc2)cc1`: the Suppression in test [10] is given as 24.4%; in [9], 6.4%. For the same molecule, the Cell viability in test [4] was -16.1.

One may read the IC50 as the concentration that inhibits the measured activity by half. The low end stands for inhibition by little substance, the high end for a need for much substance.
